# Measured values reported in ChEMBL document CHEMBL1126730, “Synthesis and pharmacological evaluation of 4a-phenanthrenamine derivatives acting at the phencyclidine binding site of the N-methyl-D-aspartate receptor complex” (J Med Chem, 1993).
# Test system: not listed separately
# Test: Partition coefficient (logP) (HPLC)
# Format: physicochemical
# Conditions: octanol/water
row,SMILES,logP
1,CNC12CCCCC1CCc1ccccc12 (configuration not stated),3.25
2,NC12CCCCC1CCc1sccc12 (configuration not stated),3.02
3,CNC12CC(O)CCC1CCc1ccccc12 (configuration not stated),2.37
4,NC12CCCCC1CCc1ccccc12 (configuration not stated),2.92
5,CNC12CCCCC1CC(=O)c1ccccc12 (configuration not stated),2.41
6,CNC12CCCCC1CCc1c(C)cc(OC)cc12 (configuration not stated),4.02
7,CNC12CCCCC1COc1ccccc12 (configuration not stated),3.31
8,CNC12CCCCC1CSc1ccccc12 (configuration not stated),3.88
9,CNC12CCCCC1CC(O)c1ccccc12 (configuration not stated),1.84
10,CNC12CCCCC1CCc1ccc(O)cc12 (configuration not stated),2.56
11,CNC12CCCCC1CCc1ccc(OC)cc12 (configuration not stated),3.75
12,CNC12CCC(CN)CC1CCc1ccccc12 (configuration not stated),2
13,CNC12CC=CCC1CCc1ccccc12 (configuration not stated),3.07
14,CC1CC2CCCCC2(N)c2ccccc21 (configuration not stated),3.59
15,CCNC12CCCCC1CCc1ccccc12 (configuration not stated),3.41
16,NC12CC=CCC1CCc1ccccc12 (configuration not stated),2.75
17,CC1CC2CC=CCC2(N)c2ccccc21 (configuration not stated),3.4

# Molecular target: T1, Glutamate NMDA receptor (Rattus norvegicus) (UniProt P35439+Q00959+Q00960+Q00961+Q62645+Q8VHN2+Q9R1M7)
# Test: Percent inhibition at PCP site of NMDA receptor complex was measured by displacement of […] in whole rat brain homogenate at 10 E-7 M
# Format: tissue-based
# Conditions: not given
# Outline: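 [3H]TCP displacement from rat brain membrane preparation (cortical membranes in the methods; whole-brain homogenate in the assay description), following a previously published procedure.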
row,inhibition [%],SMILES
1,5,CC1(N)c2ccccc2CCC12CCCC2 (configuration not stated)
2,0,CNC12CC=CCC1CC(C)(C)c1ccccc12 (configuration not stated)
3,5,CNC1(C)c2ccccc2CCC12CCCC2 (configuration not stated)
4,7,c1ccc2c(c1)CCC1CCCCC21N1CCCCC1 (configuration not stated)
5,1,NCC1CCC2(N)c3ccccc3CCC2C1 (configuration not stated)
6,8,NC1c2ccccc2CCC12CCCC2 (configuration not stated)
7,8,CNC12CCC(CN)CC1CCc1ccccc12 (configuration not stated)
8,2,N#CC1CCC2(N)c3ccccc3CCC2C1 (configuration not stated)
9,8,CNC1c2ccccc2CCC12CCCC2 (configuration not stated)

# Molecular target: Glutamate NMDA receptor
# Test: Binding affinity towards PCP site of the NMDA receptor was measured by displacement of […] in […]
# Format: tissue-based, Brain
# Conditions: not given
row,SMILES,IC50 [nM]
1,CNC12CCCCC1CCc1ccccc12 (configuration not stated),14.7
2,CNC12CC=CCC1CSc1ccccc12 (configuration not stated),69
3,CC1(C)CC2CCCCC2(N)c2ccccc21 (configuration not stated),37000
4,CNC12CC=CCC1COc1ccccc12 (configuration not stated),122
5,NC12CCCCC1CCc1sccc12 (configuration not stated),43
6,"NC12CCCCC1CCc1ccccc12 (single isomer, unassigned; form 1)",11.3
7,CCNC12CCCCC1CSc1ccccc12 (configuration not stated),523
8,CNC12CC(O)CCC1CCc1ccccc12 (configuration not stated),500
9,NC12CCCCC1CCc1ccccc12 (configuration not stated),25.4
10,CNC12CCCCC1CC(=O)c1ccccc12 (configuration not stated),270
11,CNC12CCCCC1CCc1c(C)cc(OC)cc12 (configuration not stated),53.5
12,CNC12CCCCC1COc1ccccc12 (configuration not stated),113
13,CNC12CCCCC1CSc1ccccc12 (configuration not stated),62
14,CNC12CCCCC1CC(O)c1ccccc12 (configuration not stated),1490
15,CNC12CCCCC1CCc1ccc(O)cc12 (configuration not stated),2.07
16,CNC12CCCCC1CCc1ccc(OC)cc12 (configuration not stated),5.8
17,CNC12CC=CCC1CCc1ccccc12 (configuration not stated),27.3
18,CC1CC2CCCCC2(N)c2ccccc21 (configuration not stated),508
19,CCNC12CCCCC1CCc1ccccc12 (configuration not stated),199
20,NC12CC=CCC1CCc1ccccc12 (configuration not stated),87.5
21,CC1CC2CC=CCC2(N)c2ccccc21 (configuration not stated),2460

# Species on record: Mus musculus
# Test: Testing for ataxia was done by using an inverted screen technique
# Format: functional
# Conditions: not given
# Outline: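 Inverted-screen test in CF-1 mice (22-28 g), scored 5 min after retrobulbar test agent in 0.9% saline (5 mL/kg), immediately before NMDA injection.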
row,SMILES,Ataxia [mg/kg]
1,CNC12CCCCC1CCc1ccccc12 (configuration not stated),0.44
2,CNC12CC=CCC1CSc1ccccc12 (configuration not stated),1.8
3,NC12CCCCC1CCc1sccc12 (configuration not stated),3
4,"NC12CCCCC1CCc1ccccc12 (single isomer, unassigned; form 1)",<0.3
5,NC12CCCCC1CCc1ccccc12 (configuration not stated),0.55
6,CNC12CCCCC1CCc1c(C)cc(OC)cc12 (configuration not stated),3.3
7,CNC12CCCCC1COc1ccccc12 (configuration not stated),0.63
8,CNC12CCCCC1CSc1ccccc12 (configuration not stated),1.5
9,CNC12CCCCC1CCc1ccc(O)cc12 (configuration not stated),0.58
10,CNC12CCCCC1CCc1ccc(OC)cc12 (configuration not stated),0.4
11,CNC12CC=CCC1CCc1ccccc12 (configuration not stated),0.6
12,NC12CC=CCC1CCc1ccccc12 (configuration not stated),<1

# Molecular target: T1, Glutamate NMDA receptor (Rattus norvegicus)
# Test: Evaluated in vivo for its NMDA antagonist activity by the inhibition of NMDA-induced lethality in mice
# Format: functional, organism-based
# Conditions: Mus musculus; target entry is the homologue from another species
# Outline: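 CF-1 mice, 22-28 g. Test agent or vehicle (0.9% saline, 5 mL/kg) was given by retrobulbar injection 5 min before a 25 mg/kg NMDA bolus given retrobulbar in the other eye. Endpoint was prevention of lethality.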
row,SMILES,ED50 [mg/kg]
1,CNC12CCCCC1CCc1ccccc12 (configuration not stated),0.54
2,CNC12CC=CCC1CSc1ccccc12 (configuration not stated),2
3,NC12CCCCC1CCc1sccc12 (configuration not stated),0.97
4,CNC12CCCCC1CCc1c(C)cc(OC)cc12 (configuration not stated),5.6
5,CNC12CCCCC1COc1ccccc12 (configuration not stated),3.7
6,CNC12CCCCC1CSc1ccccc12 (configuration not stated),0.7
7,CNC12CCCCC1CCc1ccc(O)cc12 (configuration not stated),0.89
8,CNC12CCCCC1CCc1ccc(OC)cc12 (configuration not stated),1
9,CNC12CC=CCC1CCc1ccccc12 (configuration not stated),1.8
10,NC12CC=CCC1CCc1ccccc12 (configuration not stated),4.2

# Molecular target: Glutamate NMDA receptor
# Test: Ability to inhibit glutamate induced accumulation of [45 [Ca2+]] in cultured rat cortical neurons
# Format: functional
# Conditions: not given
# Outline: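 Fetal rat cortical hemisphere dissociated cultures used on day 14-16 after plating. Medium was serum- and Mg-free HBSS with 1.4 mM CaCl2, pH 7.4 (35 mM bicarbonate), 37 °C, 5% CO2. Cells were exposed 30 min to 100 μM L-glutamate (final) plus [45Ca2+] (2 μCi/mL) ± test agent, washed with saline, lysed, and counted. Baseline was subtracted.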
row,SMILES,IC50 [nM]
1,CNC12CCCCC1CCc1ccccc12 (configuration not stated),310
2,CNC12CC=CCC1CSc1ccccc12 (configuration not stated),420
3,NC12CCCCC1CCc1sccc12 (configuration not stated),1570
4,"NC12CCCCC1CCc1ccccc12 (single isomer, unassigned; form 1)",480
5,NC12CCCCC1CCc1ccccc12 (configuration not stated),370
6,CNC12CCCCC1CCc1c(C)cc(OC)cc12 (configuration not stated),930
7,CNC12CCCCC1COc1ccccc12 (configuration not stated),2300
8,CNC12CCCCC1CSc1ccccc12 (configuration not stated),710
9,CNC12CCCCC1CCc1ccc(O)cc12 (configuration not stated),64
10,CNC12CCCCC1CCc1ccc(OC)cc12 (configuration not stated),1110
11,CNC12CC=CCC1CCc1ccccc12 (configuration not stated),400
12,NC12CC=CCC1CCc1ccccc12 (configuration not stated),2350

# Test system: not listed separately
# Test: Partition coefficient was measured using a standard shake flask (SF) method at pH 7.4.
# Format: physicochemical
# Conditions: octanol/water
# Outline: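 Shake-flask partitioning at pH 7.4.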
row,SMILES,logD
1,NC12CCCCC1CCc1sccc12 (configuration not stated),0.66
2,CNC12CCCCC1CC(=O)c1ccccc12 (configuration not stated),0.78
3,CNC12CCCCC1CCc1c(C)cc(OC)cc12 (configuration not stated),1.72
4,CNC12CCCCC1COc1ccccc12 (configuration not stated),0.96
5,CNC12CCCCC1CSc1ccccc12 (configuration not stated),1.54
6,CNC12CCCCC1CC(O)c1ccccc12 (configuration not stated),0.73
7,CNC12CCCCC1CCc1ccc(O)cc12 (configuration not stated),0.31
8,CNC12CCCCC1CCc1ccc(OC)cc12 (configuration not stated),1.51
9,CC1CC2CCCCC2(N)c2ccccc21 (configuration not stated),1.61
10,CCNC12CCCCC1CCc1ccccc12 (configuration not stated),1.15
11,CC1CC2CC=CCC2(N)c2ccccc21 (configuration not stated),1.89
